Each structure is given as a SMILES string. In brackets after ≈: the same amount, converted by molar mass. Activity calls are given as the source filed them. The calls are words filed in the database; no cut-off is given here.

The values that follow come from ChEMBL document CHEMBL2384936, “Synthesis and evaluation of antimicrobial activity of hydrazones derived from 3-oxido-1H-imidazole-4-carbohydrazides” (Eur J Med Chem, 2013).

What all share (type): functional
Assay [1] relates to Staphylococcus epidermidis. As to the kind of experiment: Bactericidal activity against Staphylococcus epidermidis ATCC 12228 after 18 hrs by broth microdilution method. The conditions noted are these: ATCC 12228, 18 h. In short, it runs like this: (§1)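 Broth microdilution, then contents of wells without visible growth plated onto Mueller–Hinton agar and incubated 35 °C for 18 h. Triplicates, per CLSI.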

Assay [2] concerns Staphylococcus aureus. As to the kind of experiment: Bactericidal activity against Staphylococcus aureus ATCC 6538 after 18 hrs by broth microdilution method. The conditions noted are these: ATCC 6538, 18 h. The essentials: as §1
The subject of assay [3] is Staphylococcus epidermidis. As to the kind of experiment: Antibacterial activity against Staphylococcus epidermidis ATCC 12228 assessed as growth inhibition after 18 hrs by broth microdilution method. The conditions noted are these: ATCC 12228, 18 h. The essentials: (§2)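 Frozen stocks (-80 °C, tryptic soy broth with 15% glycerol); S. aureus subcultured on blood agar and identified by catalase, coagulase and clumping factor. Inoculum at 0.5 McFarland. MIC = lowest concentration preventing growth; triplicates, per CLSI.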

Assay [4] deals with Escherichia coli. The assay is described as follows: Antibacterial activity against Escherichia coli NCTC 8192 assessed as growth inhibition after 18 hrs by broth microdilution method. In short, it runs like this:
as §2

Assay [5] concerns Staphylococcus aureus. As to the kind of experiment: Bactericidal activity against Staphylococcus aureus ATCC 29213 after 18 hrs by broth microdilution method. The conditions noted are these: ATCC 29213, 18 h. In short, it runs like this: as §1
Assay [6] deals with Staphylococcus aureus. As to the kind of experiment: Antibacterial activity against Staphylococcus aureus ATCC 29213 assessed as growth inhibition after 18 hrs by broth microdilution method. Conditions: ATCC 29213, 18 h. The essentials:
(§3)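 Broth microdilution in Mueller–Hinton broth with 1–600 µg/mL compound added from DMSO stocks. Inoculum adjusted to 0.5 McFarland. Strains stored at -80 °C and subcultured on blood agar before use. Incubation 37 °C for 18 h with OD600 read. MIC taken as the lowest concentration preventing growth, run in triplicate following CLSI. Vancomycin and oxacillin served as controls.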

The subject of assay [7] is Staphylococcus aureus. The assay is described as follows: Antibacterial activity against Staphylococcus aureus ATCC 6538 assessed as growth inhibition after 18 hrs by broth microdilution method. Conditions: ATCC 6538, 18 h. The essentials:
as §3

Assay [8] deals with Escherichia coli. As to the kind of experiment: Bactericidal activity against Escherichia coli NCTC 8192 after 18 hrs by broth microdilution method. The essentials:
as §1

In assay [9] the test system is Staphylococcus aureus. As to the kind of experiment: Antibacterial activity against Staphylococcus aureus isolate D20 derived from bone assessed as growth inhibition after 18 hrs by broth microdilution method. Conditions: isolate D20, 18 h. The essentials: as §2
For assay [10], the system named is Staphylococcus aureus. The assay is described as follows: Antibacterial activity against Staphylococcus aureus isolate F7 derived from ulcer and furuncle assessed as growth inhibition after 18 hrs by broth microdilution method. The conditions noted are these: isolate F7, 18 h. In short, it runs like this:
as §2

Assay [11] has as its system Staphylococcus aureus. The assay is described as follows: Bactericidal activity against Staphylococcus aureus isolate C8 derived from naso-pharynx after 18 hrs by broth microdilution method. The conditions noted are these: isolate C8, 18 h. In short, it runs like this:
as §1

The subject of assay [12] is Staphylococcus aureus. As to the kind of experiment: Antibacterial activity against Staphylococcus aureus isolate D15 derived from bone assessed as growth inhibition after 18 hrs by broth microdilution method. The conditions noted are these: isolate D15, 18 h. The essentials:
as §2

Assay [13] deals with Staphylococcus aureus. As to the kind of experiment: Bactericidal activity against Staphylococcus aureus isolate C19 derived from naso-pharynx after 18 hrs by broth microdilution method. The conditions noted are these: isolate C19, 18 h. The essentials: as §1
For assay [14], the system named is Staphylococcus aureus. The assay is described as follows: Antibacterial activity against Staphylococcus aureus isolate D14 derived from bone assessed as growth inhibition after 18 hrs by broth microdilution method. Conditions: isolate D14, 18 h. The essentials:
as §2

Assay [15] deals with Staphylococcus aureus. As to the kind of experiment: Bactericidal activity against Staphylococcus aureus isolate F12 derived from ulcer and furuncle after 18 hrs by broth microdilution method. The conditions noted are these: isolate F12, 18 h. In short, it runs like this:
as §1

Assay [16] concerns Staphylococcus aureus. The assay is described as follows: Antibacterial activity against Staphylococcus aureus isolate D12 derived from ulcer and furuncle assessed as growth inhibition after 18 hrs by broth microdilution method. Conditions: isolate D12, 18 h. In short, it runs like this:
as §2

The test system of assay [17] is Staphylococcus aureus. The assay is described as follows: Bactericidal activity against Staphylococcus aureus isolate C7 derived from naso-pharynx after 18 hrs by broth microdilution method. The conditions noted are these: isolate C7, 18 h. The essentials: as §1
The subject of assay [18] is Staphylococcus aureus. As to the kind of experiment: Bactericidal activity against Staphylococcus aureus isolate F1 derived from ulcer and furuncle after 18 hrs by broth microdilution method. The conditions noted are these: isolate F1, 18 h. In short, it runs like this:
as §1

For assay [19], the system named is Staphylococcus aureus. The assay is described as follows: Antibacterial activity against Staphylococcus aureus isolate C7 derived from naso-pharynx assessed as growth inhibition after 18 hrs by broth microdilution method. Conditions: isolate C7, 18 h. The essentials: as §2
Assay [20] relates to Staphylococcus aureus. As to the kind of experiment: Bactericidal activity against Staphylococcus aureus isolate D17 derived from bone after 18 hrs by broth microdilution method. The conditions noted are these: isolate D17, 18 h. In short, it runs like this: as §1
The test system of assay [21] is Staphylococcus aureus. As to the kind of experiment: Antibacterial activity against Staphylococcus aureus isolate F12 derived from ulcer and furuncle assessed as growth inhibition after 18 hrs by broth microdilution method. Conditions: isolate F12, 18 h. The essentials: as §2
In assay [22] the test system is Staphylococcus aureus. The assay is described as follows: Antibacterial activity against Staphylococcus aureus isolate C4 derived from naso-pharynx assessed as growth inhibition after 18 hrs by broth microdilution method. The conditions noted are these: isolate C4, 18 h. In short, it runs like this: as §2
Assay [23] concerns Staphylococcus aureus. The assay is described as follows: Bactericidal activity against Staphylococcus aureus isolate D14 derived from bone after 18 hrs by broth microdilution method. The conditions noted are these: isolate D14, 18 h. The essentials:
as §1

The subject of assay [24] is Staphylococcus aureus. The assay is described as follows: Bactericidal activity against Staphylococcus aureus isolate C4 derived from naso-pharynx after 18 hrs by broth microdilution method. Conditions: isolate C4, 18 h. The essentials: as §1
In assay [25] the test system is Staphylococcus aureus. The assay is described as follows: Antibacterial activity against Staphylococcus aureus isolate C8 derived from naso-pharynx assessed as growth inhibition after 18 hrs by broth microdilution method. Conditions: isolate C8, 18 h. In short, it runs like this: as §2
For assay [26], the system named is Staphylococcus aureus. The assay is described as follows: Antibacterial activity against Staphylococcus aureus isolate C19 derived from naso-pharynx assessed as growth inhibition after 18 hrs by broth microdilution method. The conditions noted are these: isolate C19, 18 h. In short, it runs like this:
as §2

Assay [27] deals with Staphylococcus aureus. The assay is described as follows: Bactericidal activity against Staphylococcus aureus isolate D15 derived from bone after 18 hrs by broth microdilution method. The conditions noted are these: isolate D15, 18 h. The essentials: as §1
In assay [28] the test system is Staphylococcus aureus. The assay is described as follows: Bactericidal activity against Staphylococcus aureus isolate F7 derived from ulcer and furuncle after 18 hrs by broth microdilution method. Conditions: isolate F7, 18 h. In short, it runs like this:
as §1

The subject of assay [29] is Staphylococcus aureus. The assay is described as follows: Antibacterial activity against Staphylococcus aureus isolate D17 derived from bone assessed as growth inhibition after 18 hrs by broth microdilution method. The conditions noted are these: isolate D17, 18 h. In short, it runs like this: as §2
Assay [30] has as its system Staphylococcus aureus. As to the kind of experiment: Bactericidal activity against Staphylococcus aureus isolate D12 derived from ulcer and furuncle after 18 hrs by broth microdilution method. The conditions noted are these: isolate D12, 18 h. In short, it runs like this: as §1
Assay [31] concerns Staphylococcus aureus. The assay is described as follows: Antibacterial activity against Staphylococcus aureus isolate F1 derived from ulcer and furuncle assessed as growth inhibition after 18 hrs by broth microdilution method. The conditions noted are these: isolate F1, 18 h. The essentials: as §2
In assay [32] the test system is Staphylococcus aureus. As to the kind of experiment: Bactericidal activity against Staphylococcus aureus isolate D20 derived from bone after 18 hrs by broth microdilution method. The conditions noted are these: isolate D20, 18 h. The essentials:
as §1

With `O=C(N[C@H](CO)[C@H](O)c1ccc([N+](=O)[O-])cc1)C(Cl)Cl` [CHLORAMPHENICOL], the MBC in assay [1] was 2 µg/mL (≈ 6.19 µM); against Staphylococcus aureus [2] it was 4 µg/mL (≈ 12.4 µM); with Staphylococcus aureus [5], 4 µg/mL (≈ 12.4 µM); in the assay on Escherichia coli [8] (NCTC 8192, 18 h), 0.5 µg/mL (≈ 1.55 µM). For the same compound, the MIC in assay [3] was determined as 0.5 µg/mL (≈ 1.55 µM); in the assay on Escherichia coli [4] (NCTC 8192, 18 h), 0.25 µg/mL (≈ 0.774 µM); in the assay with Staphylococcus aureus [6], 1 µg/mL (≈ 3.09 µM); in the assay on Staphylococcus aureus [7], 1 µg/mL (≈ 3.09 µM).

Regarding `O=C1CN(/N=C/c2ccc([N+](=O)[O-])o2)C(=O)N1` [NITROFURANTOIN], the minimal bactericidal concentration (MBC) amounted to 32 µg/mL (≈ 134 µM) in assay [1]; 32 µg/mL (≈ 134 µM) in the assay with Staphylococcus aureus [2]; 32 µg/mL (≈ 134 µM) against Staphylococcus aureus [5]; 32 µg/mL (≈ 134 µM) with Escherichia coli [8] (NCTC 8192, 18 h). Also, the MIC in assay [3] is 8 µg/mL (≈ 33.6 µM); in the assay with Escherichia coli [4] (NCTC 8192, 18 h), 16 µg/mL (≈ 67.2 µM); in the assay with Staphylococcus aureus [6] it was 16 µg/mL (≈ 67.2 µM); in the assay with Staphylococcus aureus [7] it was 16 µg/mL (≈ 67.2 µM).

Take `Cc1onc(-c2ccccc2)c1C(=O)N[C@@H]1C(=O)N2[C@@H]1SC(C)(C)[C@@H]2C(=O)O` [OXACILLIN]: the MBC is 0.2 µg/mL (≈ 0.498 µM) in [1]; 0.2 µg/mL (≈ 0.498 µM) in the assay with Staphylococcus aureus [2]; 1.5 µg/mL (≈ 3.74 µM) in the assay on Staphylococcus aureus [11]; 0.2 µg/mL (≈ 0.498 µM) in the assay with Staphylococcus aureus [13]; 0.4 µg/mL (≈ 0.996 µM) against Staphylococcus aureus [15]; 0.4 µg/mL (≈ 0.996 µM) against Staphylococcus aureus [17]. Also, the MBC in the assay with Staphylococcus aureus [18] came out at 0.8 µg/mL (≈ 1.99 µM); against Staphylococcus aureus [20] it was 150 µg/mL (≈ 374 µM); against Staphylococcus aureus [5] it was 0.2 µg/mL (≈ 0.498 µM); against Staphylococcus aureus [23], 0.2 µg/mL (≈ 0.498 µM); against Staphylococcus aureus [24], 0.4 µg/mL (≈ 0.996 µM); with Staphylococcus aureus [27], 150 µg/mL (≈ 374 µM). In addition, the MBC worked out at 0.2 µg/mL (≈ 0.498 µM) against Staphylococcus aureus [28], 0.4 µg/mL (≈ 0.996 µM) against Staphylococcus aureus [30] and 0.4 µg/mL (≈ 0.996 µM) in the assay with Staphylococcus aureus [32]. For the same compound, the MIC came to 0.4 µg/mL (≈ 0.996 µM) in the assay with Staphylococcus aureus [9]; 0.2 µg/mL (≈ 0.498 µM) in the assay with Staphylococcus aureus [10]; 75 µg/mL (≈ 187 µM) in the assay with Staphylococcus aureus [12]; 0.2 µg/mL (≈ 0.498 µM) in assay [3]; 0.2 µg/mL (≈ 0.498 µM) with Staphylococcus aureus [14]; 0.2 µg/mL (≈ 0.498 µM) with Staphylococcus aureus [16]. Moreover, the MIC in the assay on Staphylococcus aureus [19] worked out at 0.2 µg/mL (≈ 0.498 µM); in the assay with Staphylococcus aureus [21], 0.2 µg/mL (≈ 0.498 µM); in the assay on Staphylococcus aureus [22], 0.4 µg/mL (≈ 0.996 µM); in the assay on Staphylococcus aureus [25] it was 1.5 µg/mL (≈ 3.74 µM); in the assay on Staphylococcus aureus [26] it was 0.2 µg/mL (≈ 0.498 µM); in the assay with Staphylococcus aureus [6] it was 0.2 µg/mL (≈ 0.498 µM). The MIC was determined as 75 µg/mL (≈ 187 µM) with Staphylococcus aureus [29], 0.2 µg/mL (≈ 0.498 µM) with Staphylococcus aureus [7] and 0.8 µg/mL (≈ 1.99 µM) in the assay with Staphylococcus aureus [31]. Besides, the MIC entry in the assay on Escherichia coli [4] was “inactive”. The MBC entry in the assay on Escherichia coli [8] is “inactive”.
